Compound activity (PubChem BioAssay)
M18AAP inhibitor: PfM18AAP enzyme inhibition; recombinant PfM18AAP, H-Glu-NHMec fluorogenic cleavage; inhibition, % at 7.35 µM; actives 1.2% (n = 290,000); AID 1822;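 active = inhibition above the campaign mean inhibition over all tested compounds plus 3 SD, cut at about 28% in these data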;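 also: 0% = plate median of test compound wells and 100% = 2 mM ZnCl2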
ALR H2O2 inh: blocks human ALR sulfhydryl oxidase activity | P55789 | purified ALR, DTT oxidation, H2O2 HRP-luminol luminescence | inhibition, % (concentration not given with the values) | actives 3.8% (n = 290,000) | AID 485317;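 active = mean replicate inhibition above about 79%, with every replicate also reaching it, limit read from the data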
Target sequence (P55789 whole entry, looked up): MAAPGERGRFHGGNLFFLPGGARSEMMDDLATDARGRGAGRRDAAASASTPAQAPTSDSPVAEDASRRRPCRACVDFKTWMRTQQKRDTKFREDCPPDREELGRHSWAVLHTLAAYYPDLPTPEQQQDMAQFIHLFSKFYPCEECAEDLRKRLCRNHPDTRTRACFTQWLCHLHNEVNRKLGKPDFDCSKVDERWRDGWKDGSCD
EBNA-1 inhibitor: blocks EBNA-1 binding to DNA | EBNA-1 DNA binding, fluorescence polarization | inhibition, % at 14.8 µM | actives 0.34% (n = 300,000) | AID 1950; in the data active = inhibition above about 28%
NS3 helicase inh: HCV NS3 helicase inhibition; NS3 helicase DNA unwinding, Cy5 molecular beacon fluorescence; inhibition, % at 10.9 µM; actives 0.56% (n = 290,000); AID 1800;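 active = inhibition above the mean of all tested compounds plus 3 SD, set per campaign, cut at about 35% in these data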;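 also: 0% = DMSO wells and 100% = thioflavine S control wells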
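Control set: DMSO versus 110 µM thioflavine S; Material: NS3 helicase fragment of HCV; Measured by: Cy5 fluorescence at 0 and 60 min, beacon hairpin quenching; Read-out basis: percent inhibition from t60/t0 fluorescence ratio; Times: reaction time 60 min, 25 °C; Repeats: single replicate; Compound dosing: single dose, 10.9 µM nominal final, DMSO 0.8% final.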
ZTA counter: counter-screen for EBNA-1 inhibitors: inhibitors of Epstein-Barr virus ZTA. AID 2234. ZTA-DNA binding, fluorescence polarization. P03206. inhibition, % at 11 µM. actives 0.15% (n = 320,000); in the data active = inhibition above about 33%
Target sequence (P03206 whole entry, looked up): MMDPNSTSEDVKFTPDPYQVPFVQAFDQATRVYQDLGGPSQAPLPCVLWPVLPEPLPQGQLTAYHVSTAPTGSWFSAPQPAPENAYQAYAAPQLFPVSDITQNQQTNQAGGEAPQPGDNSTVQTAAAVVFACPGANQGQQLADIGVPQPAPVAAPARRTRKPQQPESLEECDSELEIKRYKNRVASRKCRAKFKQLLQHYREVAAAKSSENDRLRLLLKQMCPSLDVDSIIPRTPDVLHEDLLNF
HCV core dimer: HCV core protein dimerization inhibition; TR-FRET GST/Flag-core106 dimerization, 1536-well; inhibition, % at 5 µM; actives 0.33% (n = 300,000); AID 1899;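 active = inhibition above the mean of all tested compounds plus 3 SD, set per screening campaign, cut at about 45% in these data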
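Material: Tagged HCV core106 pair (GST and Flag) | Amount: GST-core106 13.5 nM, Flag-core106 17 nM | Medium: KF-containing HEPES buffer, pH 7.45, DTT, CHAPS, BSA | Reagent: Eu donor and XL665 acceptor anti-tag antibodies | Schedule: 4 h at 22.5 °C | Technique: Time-resolved FRET, ex 340 nm, em 617 and 671 nm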
* hit, by the source's call; / = no result given. A selection: hits, their analogues and other compounds. The true share with any hit is near 5.2%.

SMILES	M18AAP inhibitor	ALR H2O2 inh	EBNA-1 inhibitor	NS3 helicase inh	ZTA counter	HCV core dimer
Cc1ccc(Sc2nc3ccc(C)cn3c(=O)c2/C=N/O)cc1	-2.4	98.6*	-0.6	3.9	-4.6	1.4
CCS(=O)(=O)Nc1c(C(=O)O)[nH]c2ccccc12	-7.9	98.7*	7.0	3.9	-12.6	0.9
Cc1cccn2cc(CSc3ccccc3N)nc12	-11.6	81.4*	8.3	8.7	3.9	-7.4
O=C1CC(c2cccc(O)c2)Oc2ccccc21 (stereo not drawn)	/	/	/	/	-16.1	/
Cc1ccn(-c2cc(O)c(-n3ccc(C)n3)cc2O)n1	18.0	-26.3	1.5	-6.0	8.5	5.7
CCCCCNC(=O)Cc1ccc(S(=O)(=O)N2CCOCC2)s1	/	-5.8	-0.7	/	0.8	8.2
Cc1ccc(CSC2=NCCN2C(=O)c2ccco2)cc1	7.8	94.5*	13.8	-5.7	17.1	-1.8
COc1cccc(C(=O)C2CN(c3ccccc3)CC2c2ccc(Cl)cc2)c1 (stereo not drawn)	5.2	97.3*	3.2	3.0	4.2	3.3
Cc1cccc(-n2c(-c3ccncc3)n[nH]c2=S)c1C	-0.9	/	1.6	2.0	7.5	49.1*
O=C(NNCc1ccc(O)cc1)c1ccccc1Cl	6.4	98.9*	0.3	-3.9	14.7	-1.3
Cc1occc1C(=O)N1CCCC(Nc2ccc(F)cc2)C1 (stereo not drawn)	2.7	98.4*	-3.0	-1.9	-2.9	2.5
CCSc1nnc(NC(=O)c2cccc(S(=O)(=O)N(C)c3ccc(C)cc3)c2)s1	-2.2	97.5*	0.8	2.8	0.0	13.7
CC(=O)N1CCc2cc(S(=O)(=O)CCC(=O)NCCc3ccccc3)ccc21	-1.6	-9.3	-10.2	13.9	-4.3	-6.0
O=C(COC(=O)C1CC1)NC(=O)c1ccccc1	/	3.2	/	/	19.8	/
COc1cc(CC2COC(c3ccc(O)c(OC)c3)C2COC(C)=O)ccc1O (stereo not drawn)	/	82.1*	-10.7	/	-6.0	18.8
CC1CCC(NC(=O)CCCn2sc3ccccc3c2=O)CC1 (stereo not drawn)	2.1	1.3	1.5	7.6	-21.2	-14.0
CCCCCCn1c(=O)[nH]c2nc3cc(N)c(C)cc3nc2c1=O	12.4	/	/	45.4*	/	/
O=C(/C=C/c1ccc([N+](=O)[O-])cc1)Nc1cccc(C(=O)Nc2ccccc2C(=O)O)c1	3.3	90.8*	3.5	17.9	-3.6	15.6
C#CCN1C(=O)C2(OCCO2)c2ccccc21	-5.6	0.2	-2.7	1.7	-7.4	3.8
NS(=O)(=O)c1ccc(-c2cccc(/C=C3\SC(=O)NC3=O)c2)cc1	5.1	-1.2	-1.4	13.0	20.8	29.6
Cc1ccc(/C=C/C(=O)NCc2ccc3c(c2)OCO3)o1	-39.4	92.2*	11.4	8.1	6.0	1.7
COc1ccc(OCc2cc(-c3ccc(Cl)cc3)no2)cc1	-14.1	-17.1	-3.5	2.0	-2.4	-0.7
COc1ccc(/C(O)=C2/C(=O)C(=O)N(c3ccccn3)C2c2ccc(F)cc2)cc1 (stereo not drawn)	6.0	3.1	/	16.8	/	/
Cc1ccc(N2C(=O)CSC2c2cccnc2)c(Cl)c1 (stereo not drawn)	-13.0	/	-0.3	11.3	-23.0	-1.6
COc1ccc(N2CCN(C(c3cccs3)C(C)NC(=O)C(=O)N3CCCCC3)CC2)cc1 (stereo not drawn)	9.7	98.4*	-1.9	-0.5	7.8	3.5
SMILES	M18AAP inhibitor	ALR H2O2 inh	EBNA-1 inhibitor	NS3 helicase inh	ZTA counter	HCV core dimer
Cc1nc2scc(C)n2c(=O)c1S(=O)(=O)NCC1CCN(Cc2ccc(F)cc2)CC1	12.1	-5.1	-12.6	7.6	13.8	-11.6
CCc1nc(SCC(=O)Nc2nc3c(s2)CCCC3)c2ccccc2n1	1.5	99.3*	-21.5	-10.7	4.0	7.8
Cn1c(SC2C(=O)CC(C)(C)CC2=O)nnc1-c1ccco1	-1.0	0.9	-2.6	2.6	-0.4	4.7
CC(C)(C)OC(=O)NN1CC(=O)N2Cc3[nH]c4ccccc4c3C[C@H]2C1=O	1.4	8.1	-14.9	2.3	-17.1	-19.7
Oc1c(Cl)cc(Cl)cc1CNc1nc2ccccc2[nH]1	0.0	99.0*	5.0	-11.5	22.1	10.2
CCOC(=O)Nc1sc(NS(=O)(=O)c2ccccc2)nc1C	4.7	97.8*	2.0	-2.5	-17.9	-6.3
O=C(NCc1ccco1)c1cc2c(s1)CSC2	14.8	98.8*	7.8	23.4	8.7	25.6
Oc1cc2ccccc2cc1-c1n[nH]c(=S)o1	-0.5	96.9*	-5.5	27.6	2.3	12.0
O=C(NN=C1CCCC1)c1cc(-c2ccccc2)n[nH]1	4.1	96.8*	7.7	-3.3	3.0	1.2
CCC(=O)N(Cc1ccco1)c1nc(C(=O)Nc2ccc(Cl)cc2)c(C)s1	-40.4	2.5	1.8	33.9	-4.7	15.4
Cc1ccc(-c2ccc(/C=C(\C#N)C(=O)Nc3cc(C)nn3-c3ccccc3)o2)cc1	-4.8	-5.7	-14.0	-0.6	-11.1	-0.5
CCCNC(=S)NNC(=O)c1cccs1	26.7	12.2	8.2	3.6	12.9	-0.8
O=C(CSCc1ccc([N+](=O)[O-])cc1)NC1CCCCCC1	-0.7	99.0*	-4.2	0.8	-16.4	-12.0
Cn1c(SCC(=O)Nc2cccnc2Cl)nnc1-c1ccco1	/	-2.6	/	/	/	/
Cc1ccccc1NC(=O)/C=C1\SC(=O)NC1=O	13.8	17.3	-4.5	11.1	-6.5	-3.4
CCc1cccc(NC(=O)Cn2c(=O)c3cccn3c3ccccc32)c1	-0.2	-0.7	-1.7	4.8	6.1	3.3
Cc1ccc(C(=O)C2=C(O)C(=O)N(Cc3cccnc3)C2c2ccc(Cl)c(Cl)c2)o1 (stereo not drawn)	11.4	87.6*	0.9	35.1	-25.5	-1.7
CCC(c1nnnn1CCOC)N(Cc1cc2c(C)cc(C)cc2[nH]c1=O)CC1CCCO1 (stereo not drawn)	9.6	-1.7	-9.4	14.9	-12.7	5.9
N#CC1=C(N)NC(SCC(=O)Nc2ccc(Br)cc2)=C(C#N)C12CCCCC2	-1.5	97.4*	-1.8	-6.3	7.2	8.3
CCNCc1ccccc1OCc1ccccc1	-0.5	9.2	-10.2	-7.2	-2.8	-2.1
CCOC(=O)N/N=C/C=C/c1ccccc1	5.3	-16.1	-0.2	-8.1	-14.9	-1.7
Cc1cc(C(=O)NC2CCCc3c2cnn3-c2ccc(C(C)(C)C)cc2)n[nH]1 (stereo not drawn)	4.2	-4.3	-15.2	-3.0	10.9	-9.8
O=C(NCCc1ccccc1)c1ccncc1	-8.6	/	/	0.3	/	/
COc1ccc(OC)c(NC(=O)c2ccc3c(=O)n(CCc4ccccc4)c(=S)[nH]c3c2)c1	-2.9	/	3.6	1.4	10.4	13.9
COc1cc(/C=C2\SC(=O)N(c3ccc(Cl)cc3)C2=O)cc([N+](=O)[O-])c1O	1.0	/	/	0.4	/	/
